Test results from ChEMBL document CHEMBL1155242, “Radiolabeled 5-iodo-3'-O-(17beta-succinyl-5alpha-androstan-3-one)-2'-deoxyuridine and its 5'-monophosphate for imaging and therapy of androgen receptor-positive cancers: synthesis and biological evaluation” (J Med Chem, 2009).

Columns and labels:
Serum = assay: Stability in human serum assessed as half life at 10 to 20 uCi/mL by reversed phase HPLC analysis; type: ADME, cell-free
Outline: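 The compound was incubated with rabbit or human serum at ambient temperature, and aliquots were taken at 1, 5 and 24 h. Aliquots were run on size-exclusion HPLC (TSK3000; 0.1 M potassium phosphate/0.1 M Na2SO4, pH 6.8, then an acetonitrile gradient). Extracts were run on C18 reversed-phase HPLC (water/acetonitrile with 0.07% TFA). Half-lives came from a monoexponential fit.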

LNCaP [1] = assay: Cellular uptake in single-cell suspension of nonproliferating human LNCAP cells expressing androgen receptor at 0.03 uCi/mL up to 2 hrs by gamma counting; type: ADME, cell-based; conditions: TDE = time-dependent effect
Outline: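 Low-passage LNCaP held as single-cell suspension (non-proliferating) in RPMI-1640 with radioligand at 0.03 or 0.37 μCi/mL; whole-cell and nuclear radioactivity measured over time.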

[2] = Biodistribution in […] in athymic NCr mouse xenografted with human OVCAR-3 cells at 45 uCi, ip after 72 hrs by gamma counting; type: ADME, organism-based; conditions: in vivo
Outline: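 Athymic NCr-nu/nu mice with ip OVCAR-3; 45 μCi given ip without prior SSKI. Whole-body planar imaging at 72 h with region-of-interest analysis as percent of whole-body activity; peritoneal lavage cells and ascites counted.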

[3] = Clearance in peritoneum of athymic NCr mouse xenografted with human OVCAR-3 cells assessed as half life at 1.12 uCi, ip by gamma counting; type: ADME, organism-based; conditions: in vivo
Outline: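 Peritoneal clearance measured in athymic NCr-nu/nu mice bearing intraperitoneal NIH:OVCAR-3 xenografts after an ip dose of the 125I compound. The peritoneal cavity was lavaged, and 125I was counted in the lavage and in the recovered tumor cells. Half-lives were estimated from the clearance curves.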

OVCAR-3 [4] = assay: Antitumor activity against human OVCAR-3 cells xenografted in athymic NCr mouse assessed as number of cancer cells in peritoneum at 180 uCi, ip administered 9 days after tumor implantation as six fractionated doses every 4 days measured after 2 weeks of last dose by gamma counting; type: functional
Outline: (§1)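 OVCAR-3 ip xenografts in athymic mice; six fractionated ip doses every 4 days, total 180 μCi/mouse, with PBS or vehicle ip controls. Nonadherent tumor cells recovered by peritoneal lavage at necropsy, counted and pellet-weighed.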

OVCAR-3 [5] = assay: Antitumor activity against human OVCAR-3 cells xenografted in athymic NCr mouse assessed as reduction of tumor size in peritoneum at 180 uCi, ip administered 9 days after tumor implantation as six fractionated doses every 4 days measured after 2 weeks of last dose by gamma counting; type: functional; set-up: scale not given: the % may be the effect or the level left; outline: as §1
OVCAR-3 [6] = assay: Cellular uptake in human OVCAR-3 cells xenografted in athymic NCr mouse assessed per gram of cells at 180 uCi, ip administered 9 days after tumor implantation as six fractionated doses every 4 days measured after 12 days by gamma counting; type: ADME, organism-based; conditions: in vivo, 288 h
Outline: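 Mice treated with one, three or six ip doses; nonadherent OVCAR-3 cells lavaged at necropsy, 12 days after last of six doses, and counted; %ID/g decay-corrected; DNA-bound fraction measured.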

[7] = Ratio of drug level in tumor to spleen in athymic NCr mouse xenografted with human OVCAR-3 cells at 180 uCi, ip administered 9 days after tumor implantation as six fractionated doses every 4 days measured after 1.5 hrs by gamma counting; type: ADME, organism-based; conditions: in vivo
[8] = Ratio of drug level in tumor to uterus in athymic NCr mouse xenografted with human OVCAR-3 cells at 180 uCi, ip administered 9 days after tumor implantation as six fractionated doses every 4 days measured after 48 hrs by gamma counting; type: ADME, organism-based; conditions: in vivo
[9] = Chemical stability in phosphate buffer saline by HPLC analysis; type: physicochemical
LNCaP [10] = assay: Cytotoxicity against human LNCAP cells expressing androgen receptor assessed as cell survival at 8 uCi/mL after 48 hrs; type: functional
Outline: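 LNCaP human prostate cancer cells were grown for 48 h with the 125I-labelled compound in the medium, and cell survival was then determined. D37 was expressed as the extracellular concentration in μCi/mL.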

Mus musculus = assay: Toxicity in athymic NCr mouse xenografted with human OVCAR-3 cells assessed as hemoglobin level at 0.25 mCi, ip administered 31 days after tumor implantation as single bolus dose measured 55 days after implantation […] in presence of SHBG (RVb= 11.5 +/- 1.3 g/dL); type: organism-based; conditions: in vivo
[11] = target: T1, Sex hormone-binding globulin (Homo sapiens, UniProt P04278); assay: Binding affinity to human sex hormone binding globulin at 20 uCi after 60 mins by reversed phase HPLC analysis; type: ADME; conditions: 1 h
T1 sequence (P04278 whole entry): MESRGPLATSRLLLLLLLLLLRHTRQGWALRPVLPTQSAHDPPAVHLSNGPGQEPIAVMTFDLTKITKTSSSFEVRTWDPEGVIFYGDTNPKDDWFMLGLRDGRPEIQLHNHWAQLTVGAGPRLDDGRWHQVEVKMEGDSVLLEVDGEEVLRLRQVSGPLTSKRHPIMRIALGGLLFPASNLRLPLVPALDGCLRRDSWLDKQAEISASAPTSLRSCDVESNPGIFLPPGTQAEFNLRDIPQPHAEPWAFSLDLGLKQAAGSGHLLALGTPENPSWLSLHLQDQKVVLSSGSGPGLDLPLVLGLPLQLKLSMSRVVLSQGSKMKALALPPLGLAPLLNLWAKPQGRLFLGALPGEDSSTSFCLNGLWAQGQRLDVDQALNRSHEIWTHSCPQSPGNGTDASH

Blood [12] = assay: Biodistribution in blood of athymic NCr mouse xenografted with human OVCAR-3 cells assessed per gram of tissue at an average 39.5 uCi/dose, ip administered 9 days after tumor implantation as six fractionated doses every 4 days measured after 2 weeks of last dose by gamma counting; type: ADME, organism-based; conditions: in vivo, 336 h
Outline: (§2)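 OVCAR-3-bearing and healthy athymic mice given fractionated ip doses on the six-dose every-4-days schedule; tissues, tumor and lavaged cells γ-counted at necropsy, %ID/g; DNA-bound 125I in cells measured as cpm/cell.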

OVCAR-3 [13] = assay: Antitumor activity against human OVCAR-3 cells xenografted in athymic NCr mouse assessed as solid tumor weight in peritoneum at 0.25 mCi, ip administered 31 days after tumor implantation as single bolus dose measured 55 days after implantation by gamma counting in presence of SHBG (Rvb= 1.9 +/- 0.8 g); type: functional
Blood [14] = assay: Biodistribution in blood of athymic NCr mouse xenografted with human OVCAR-3 cells assessed per gram of tissue at 0.25 mCi, ip administered 31 days after tumor implantation as single bolus dose measured 55 days after implantation by gamma counting in presence of SHBG; type: ADME, organism-based; conditions: in vivo
Outline: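 Mice given one ip bolus of 0.25 mCi co-injected with SHBG; blood, tumor cells, solid tumors and normal tissues taken at necropsy and counted; %ID/g decay-corrected.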

Heart = assay: Biodistribution in heart of athymic NCr mouse xenografted with human OVCAR-3 cells assessed per gram of tissue at an average 39.5 uCi/dose, ip administered 9 days after tumor implantation as six fractionated doses every 4 days measured after 2 weeks of last dose by gamma counting; type: ADME, organism-based; conditions: in vivo, 336 h; outline: as §2
Spleen = assay: Biodistribution in spleen of athymic NCr mouse xenografted with human OVCAR-3 cells assessed per gram of tissue at an average 39.5 uCi/dose, ip administered 9 days after tumor implantation as six fractionated doses every 4 days measured after 2 weeks of last dose by gamma counting; type: ADME, organism-based; conditions: in vivo, 336 h; outline: as §2
Kidney = assay: Biodistribution in kidney of athymic NCr mouse xenografted with human OVCAR-3 cells assessed per gram of tissue at an average 39.5 uCi/dose, ip administered 9 days after tumor implantation as six fractionated doses every 4 days measured after 2 weeks of last dose by gamma counting; type: ADME, organism-based; conditions: in vivo, 336 h; outline: as §2

| SMILES | t1/2 (Serum) | Drug uptake (LNCaP [1]) | Drug uptake [2] | t1/2 [3] | Activity (OVCAR-3 [4]) | Activity (OVCAR-3 [5]) | Drug uptake (OVCAR-3 [6]) | Ratio [7] | Ratio [8] | Stability [9] | Survival (LNCaP [10]) | Activity (Mus musculus) | Activity [11] | Drug uptake (Blood [12]) | Activity (OVCAR-3 [13]) | Drug uptake (Blood [14]) | Drug uptake (Heart) | Drug uptake (Spleen) | Drug uptake (Kidney) |
| --- | --- | --- | --- | --- | --- | --- | --- | --- | --- | --- | --- | --- | --- | --- | --- | --- | --- | --- | --- |
| C[C@]12CCC(=O)C[C@@H]1CC[C@@H]1[C@@H]2CC[C@]2(C)[C@@H](OC(=O)CCC(=O)O[C@H]3C[C@H](n4cc([125I])c(=O)[nH]c4=O)O[C@@H]3CO)CC[C@@H]12 | 14.7 h | tde | 3.4% | 26 h | 380000000 | 70% | 0.5 %ID | 1 | 16.6 | – | – | – | – | – | – | – | – | – | – |
| C[C@]12CCC(=O)C[C@@H]1CC[C@@H]1[C@@H]2CC[C@]2(C)[C@@H](OC(=O)CCC(=O)O[C@H]3C[C@H](n4cc([125I])c(=O)[nH]c4=O)O[C@@H]3COP(=O)(O)O)CC[C@@H]12 | – | – | – | – | – | – | – | – | – | Stable | 90% | 12.2 g/dL | Active | 0.003 %ID | 1.2 g | 0.057 %ID | 0.003 %ID | 0.043 %ID | 0.013 %ID |
